H69AR growth 86K: growth inhibitors of human H69AR lung tumor cells | H69AR lung tumor viability, ATP luminescence, 72 h; hits give low values | viability, % at 10 µM | 6% of 85,000 active;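 active = viability at or below 40%; inactive = viability above 40%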;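 note: multidrug resistant small cell line overexpressing MRP-1 efflux transporter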
Lung fibro prol: blocks proliferation of human lung fibroblasts. 1.1% of 85,000 active. AID 719. LL 47 human lung fibroblast viability, ATP luminescence; hits give low values. viability, % at 10 µM;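 active = viability at or below 50% in the single dose screen; inactive = viability above 50%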;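 note: compound exposure lasted 72 h before the ATP readout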
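Times – overnight cell rest, 72 h compound treatment at 37 °C · Test system – human lung fibroblast line LL 47, low passage · Amount – 1,150 cells in each well · Controls – cell-only wells, no compound · Doses – 0.1% DMSO in all compound wells · Measured by – CellTiter-Glo luminescence · Buffer or medium – IMEM plus 15% FBS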
MT1-MMP txn act: MT1-MMP promoter transcription activation; HT1080 MT1-MMP promoter luciferase reporter, luminescence, overnight; hits give high values; activation factor at 10 µM; 0.16% of 86,000 active; AID 750;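 active = activation factor of at least 2 for MT1-MMP transcription at 10 µM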
PTK2B oligo ant: Pyk2 (human) oligomerization antagonism; Q14289; Q293 cells, Pyk2 FERM NanoBiT luminescence; hits give low values; z-score (the deposit names both 25 µM and 10 µM); 0.83% of 99,000 active;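 active = Z-score of -3 or lower, scaled per plate to the spread of control and sample wells; inactive = z-score above -3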;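 note: negative z-score means lost luminescence so less FERM oligomerization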
HUVEC inhibit: human endothelial cell proliferation inhibition | HUVEC proliferation, CellTiter-Glo luminescence, 72 h; hits give low values | viability, % at 10 µM (by protocol) | 1.1% of 86,000 active | AID 648;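 active = viability at or below 30%; inactive = viability above 30%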
Jurkat viability: reduces viability or proliferation of Jurkat cells; Jurkat E6.1 viability, ATP luminescence, 48 h; inhibition, % at 4 µM; 1.2% of 56,000 active;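 active = inhibition above the mean inhibition of all tested compounds plus 3 SD, cut at about 28% in these data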
Hits are given with their value; - = inactive; . = not tested or not shown. A selection: hits, their analogues and other compounds. The true share with any hit is near 5.9%.

SMILES	H69AR growth 86K	Lung fibro prol	MT1-MMP txn act	PTK2B oligo ant	HUVEC inhibit	Jurkat viability
CCCCCn1c(=O)[nH]c2cc(C(=O)N3CCN(Cc4ccc5c(c4)OCO5)CC3)ccc2c1=O	9.3	-	.	-	-	.
CCC1(C)N=C(c2ccc3c(c2)OCO3)CC(c2ccccc2O)N1 (centres undefined)	2.1	-	2.4	-	24.9	.
Cn1c(-c2ccc3ccccc3n2)nc2cnccc21	-	-	-	-	29	-
CCOC(=O)c1sc(NC(=O)CSc2nnnn2-c2ccc(C)c(C)c2)nc1C	-	-	-	-	18	-
O=C(Nc1cc(C(F)(F)F)ccc1N1CCOCC1)c1ccc(F)cc1	-	-	.	-	-	.
Nc1ccc2nc(-c3cc(Cl)c(N)c(Cl)c3)[nH]c2c1	35	-	-	-	-	.
CCn1c(SCC(=O)Nc2ccc(NC(=O)c3ccco3)c(OC)c2)nc2ccccc2c1=O	10.0	-	-	-	-	-
CCOC(=O)N1CC=C2C(C#N)=C(N)C(C#N)(C#N)[C@H](c3ccc(OC(C)C)c(OCC)c3)[C@H]2C1	36.7	-	-	-	-	-
Cc1ccc(-n2ncc3c(=O)[nH]c(SCC(=O)N4CCN(c5ccccc5)CC4)nc32)cc1	-	-	-	-	-	-
Cc1cc(C)c2cc(C(c3nnnn3C3CCCC3)N3CCOCC3)c(=O)[nH]c2c1 (centres undefined)	35.5	-	-	-	-	-
Cc1ccc(-c2nn(CC(=O)NCc3cc(-c4nn(C)c(=O)c5ccccc45)ccc3C)c(=O)c3ccccc23)cc1	2.1	4.9	-	-	4.1	.
COC(=O)c1cn(CC(=O)N2CCCCCC2)c2ccccc12	-	-	-	-	-	-
CCCCCn1c(=O)[nH]c2cc(C(=O)NCc3ccc4c(c3)OCO4)ccc2c1=O	32	-	-	-	-	.
Cc1ccc(SCc2cn3c(C)csc3n2)cc1	-	-	.	-	-	-
COC(=O)[C@H](C)NC(=O)Nc1cccc(C(F)(F)F)c1	-	-	-	-	-	-
COc1cc(-c2c(C#N)c(N)nc(SCc3ccncc3)c2C#N)cc(OC)c1OC	-	-	-	-4.1	-	-
C=CCn1c(N)c(C(=O)OC(C)(C)C)c2nc3ccccc3nc21	30	-	-	-	-	.
Cc1ccccc1-n1nc2c(c1NC(=O)c1cc3ccccc3oc1=O)CS(=O)C2 (centres undefined)	-	-	-	-	-	-
COc1cccc(C(=O)Nc2ncc3c(n2)CC(c2ccc(OC)cc2OC)CC3=O)c1 (centres undefined)	18	-	-	-	-	43
CS(=O)(=O)Nc1ccc(C(=O)NC2CCCC2)cc1	-	-	-	-	-	-
CCN(CC)CCNc1ncnc2c1[nH]c1ccc(OC)cc12	-	-	-	.	-	.
COC(=O)Nc1ccc(NC(C)=O)cc1	.	.	-	-	.	-
Cc1cc(NCCCN2CCOCC2)n2ncc(-c3ccc(Cl)cc3)c2n1	24.3	46.0	-	-	-	-
Cc1ccc(/C=C2/SC(=S)N(CC(=O)Nc3ncc(Cc4ccc(C)cc4)s3)C2=O)cc1	4.0	-	-	-	-	.
C=CCn1c(CCNC(=O)c2cccs2)nnc1SCC(=O)Nc1cccc(F)c1	-	-	-	-	-	.
SMILES	H69AR growth 86K	Lung fibro prol	MT1-MMP txn act	PTK2B oligo ant	HUVEC inhibit	Jurkat viability
CC1CCC(NC(=O)c2cc3c(=O)n(C)c4ccccc4c3n2C)CC1 (centres undefined)	29.0	-	-	.	-	-
Cc1nc2cc(NS(=O)(=O)c3c(C)c(C)cc(C)c3C)ccc2s1	-	-	-	-3.83	-	.
COc1ccc(-n2nnnc2-c2cccc(OC)c2)cc1	26	-	-	-	-	78
Cc1ccccc1C(=O)Nc1cccc(NC(=O)c2ccc(-c3ccc(Br)cc3)o2)c1	22	-	-	-	-	.
CC1CCCCN1C(=O)CSc1nnc(-c2c[nH]c3ccccc23)o1 (centres undefined)	21.7	-	-	-	-	-
COc1ccc(-c2cn3c(C)c(C(=O)Nc4ccncc4)sc3n2)cc1	-	-	-	.	-	-
C=CCSC1=C(C#N)C(c2ccc(OCC)cc2)CC(=O)N1 (centres undefined)	-	-	-	.	-	-
CC(=O)OC1COC(N2CCc3cc(Br)c([N+](=O)[O-])cc32)C(OC(C)=O)C1OC(C)=O (centres undefined)	.	.	.	-	.	.
CCCOc1ccc(C(=O)C(c2ccccc2)N2CCOCC2)cc1 (centres undefined)	-	-	-	-	-	-
CCOC(=O)C1=C(O)/C(=C/c2cn(CC(=O)N3CCCC3)c3ccccc23)SC1=Nc1ccccc1	11	-	-	-	-	.
CCn1c(C)nc2cc(-c3nnc(-c4c(-c5ccccc5)noc4C)o3)ccc21	-	-	-	-3.1	-	.
COCCCNC(=O)c1c(N)n(/N=C/c2cccnc2)c2nc3ccccc3nc12	.	.	-	-	.	.
COc1cccc(/C(O)=C2/C(=O)C(=O)N(Cc3cccnc3)C2c2ccco2)c1 (centres undefined)	-	-	-	-	-	.
CCc1cc(C(=O)Nc2ccc(C)cc2Br)cs1	-	-	2	-	-	.
Cc1ccc(C(=O)C(C(=O)/C=C/c2ccccc2)=C2SCCCS2)cc1	2.3	32.4	-	-	23.2	.
O=C(Nc1nnc(CCS(=O)(=O)c2ccc(Br)cc2)s1)c1ccc([N+](=O)[O-])cc1	.	.	.	-	.	.
O=C(CCCn1c(=O)[nH]c2ccsc2c1=O)N1CCN(Cc2ccc3c(c2)OCO3)CC1	-	-	-	-	-	.
O=C(Nc1ccc(OC(F)F)cc1)Nc1cccc(C(F)(F)F)c1	3.7	38.2	-	-	-	.
O=C(NCc1ccco1)c1nn2c(C(F)(F)F)cc(-c3cccs3)nc2c1Br	32	-	.	-	-	.
COCCCNC(=O)c1ccc(Cn2c(=O)c3ccccc3n(Cc3ccccc3C)c2=O)cc1	19	-	-	-	-	.
Cc1oc(-c2ccc(Cl)cc2)nc1CN1CCCC(C(=O)N2CCc3ccccc32)C1 (centres undefined)	-	.	-	.	-	-
CCC(=O)N1c2ccccc2NC2=C(C(=O)CCC2)C1c1ccccc1 (centres undefined)	-	-	-	-	-	.
COc1ccc(-c2cc(=O)n(-c3nc4ccccc4[nH]3)[nH]2)cc1	40	-	-	-	10	-
CCC1CCCCN1CC(=O)Nc1cc(C)nn1-c1nc(C)cc(C)n1 (centres undefined)	19	-	-	-	-	-
C=CCn1c(=O)c(C(=O)Nc2ccccc2OC)c(O)c2ccccc21	-	-	-	.	-	-
SMILES	H69AR growth 86K	Lung fibro prol	MT1-MMP txn act	PTK2B oligo ant	HUVEC inhibit	Jurkat viability
Cc1onc(-c2ccccc2)c1-c1nc2ccccc2c(=O)o1	-	-	-	-	-	.
COc1cccc(C2=NC(C)(C)NC(c3ccccc3O)C2)c1 (centres undefined)	1.1	-	2.1	-	-	-
C[C@]12CC[C@@H]3c4ccc(O)cc4CC[C@H]3[C@@H]1CC[C@@H]2O	27.2	-	-	.	-	.
Cc1cc(NC(=O)c2cc(-c3ccccn3)nc3ccccc23)no1	-	-	-	-	-	-
Sc1oc(-c2ccccc2)cc1C=Nc1ccccc1	26	-	-	-	-	.
Cc1cccc(Cc2cnc(NC(=O)CN3C(=O)/C(=C/c4ccccc4)SC3=S)s2)c1	.	.	.	-	.	.
CN1CCN(C(=O)CSc2nc(-c3cccs3)cc(-c3cccs3)c2C#N)CC1	5.4	-	-	-	2.0	-
c1ccc(-c2nnc3sc(CN4CCc5ccccc54)cn23)cc1	.	.	-	-	.	-
CCC(=O)N1CCc2cc(S(=O)(=O)N3CCN(c4ccccn4)CC3)ccc21	-	-	.	-	-	.

Assay outcomes: PubChem, several laboratories
